Screens deposited in PubChem BioAssay by Broad Institute.
PfHsp90 set2 = inhibits growth of yeast expressing Plasmodium falciparum Hsp90; 0.32% of 310,000 active; S. cerevisiae expressing PfHsp90, BacTiter-Glo ATP, 48 h; yeast lacking PDR1 and PDR3 efflux regulators; inhibition, % at 9.4 µM;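 active means every replicate shows inhibition above about 80%, whatever the replicate mean, limit read from the data; inconclusive means mean inhibition reaches the set limit but some replicate falls short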;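 further: 0% = DMSO neutral controls and 100% = 20 µM radicicol positive controls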
S100A4 MyoIIA = blocks human S100A4 binding to myosin IIA peptide; P26447; S100A4/TAMRA-MyoIIA peptide fluorescence polarization; inhibition, % at 10.7 µM; 0.14% of 360,000 active; AID 652163;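 active means mean inhibition of at least 70% across replicates, with every replicate also reaching that level; inconclusive means mean inhibition reaches 70% but some replicates fall short; inactive means mean inhibition below 70%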
Target sequence (P26447 whole entry, looked up): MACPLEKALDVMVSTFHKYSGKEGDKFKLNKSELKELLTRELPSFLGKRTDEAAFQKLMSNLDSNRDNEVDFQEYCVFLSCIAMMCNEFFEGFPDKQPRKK
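Test system: S100A4 monomer protein; Medium: HEPES pH 7.2 with CaCl2, KCl, NaCl, DTT, Triton; Probe or stimulus: TAMRA-labelled myosin IIA heavy-chain peptide probe, 5 nM; Doses: one dose per compound; Times: polarization read 5 min after assay mix addition, stable 5–60 min; Benchmarks: neutral control DMSO, positive control TFP.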
Cneo AK release = causes C. neoformans cell lysis | adenylate kinase release luminescence, 4 h; normalised: neutral wells 0, clomiphene wells 100 | lysis activity, % at 15 µM | 0.2% of 360,000 active | AID 651654;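 active means mean lysis activity across replicates of at least 80%, whatever share of replicates individually reach that level; inactive means mean lysis activity below 80%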
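Material – Cryptococcus neoformans yeast cells · Quantity – 5 × 10^6 yeast cells/mL · Buffer or medium – YPD medium · Compound – single dose · Timing – 4 h static compound exposure, 37 °C, read 1 h post-reagent · Signal – adenylate kinase release luminescence · Read-out basis – lysis from increased AK signal · Benchmarks – Clomiphene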
AF4-AF9 inh = blocks AF4 peptide binding to human AF9; P42568; AlphaScreen, biotin-AF4 peptide binding to FLAG-AF9; inhibition, % at 10 µM; 0.47% of 350,000 active; AID 651704;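 active means every replicate reaching a set inhibition limit, whatever the replicate mean, cut at about 25% in these data; inconclusive means mean inhibition reaches that limit but some replicates miss it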;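 further: 0% = plate neutral control median and 100% = total signal loss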
Target sequence (P42568 whole entry, looked up): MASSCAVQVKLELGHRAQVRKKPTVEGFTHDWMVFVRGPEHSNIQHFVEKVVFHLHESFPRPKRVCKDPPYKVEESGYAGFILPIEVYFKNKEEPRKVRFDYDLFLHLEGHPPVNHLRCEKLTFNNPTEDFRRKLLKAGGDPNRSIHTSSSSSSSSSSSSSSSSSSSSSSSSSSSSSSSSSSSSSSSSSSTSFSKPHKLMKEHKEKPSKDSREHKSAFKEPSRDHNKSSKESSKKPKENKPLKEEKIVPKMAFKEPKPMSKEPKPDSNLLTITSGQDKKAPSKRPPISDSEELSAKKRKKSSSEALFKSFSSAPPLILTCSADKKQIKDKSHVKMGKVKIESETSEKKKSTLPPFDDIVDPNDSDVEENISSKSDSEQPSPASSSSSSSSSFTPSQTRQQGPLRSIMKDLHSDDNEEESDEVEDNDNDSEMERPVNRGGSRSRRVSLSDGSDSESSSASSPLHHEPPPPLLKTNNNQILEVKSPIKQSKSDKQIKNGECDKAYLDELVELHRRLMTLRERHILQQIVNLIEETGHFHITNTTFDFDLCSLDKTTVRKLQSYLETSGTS
rRNA inh HTS = inhibitors of bacterial rRNA selective over humanized ribosomes; E. coli WT GFP vs humanized-ribosome RFP mutants, fluorescence, 24 h; active compounds read low; DMSO median 0, no signal -100; GFP signal change (wild-type ribosome), % (test concentration not listed); 1.6% of 350,000 active;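 active means significant combined selectivity score with lowered wild-type GFP, culture density cut under 30%, mutant RFP and density less affected; inactive means any of these conditions unmet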
DENV2 CPE rescue = inhibitors of DENV2 cytopathic effect. DENV2-infected cells, cytopathic effect rescue, plate reader. CPE inhibition, % at 9.99 µM. 1.7% of 350,000 active; in the data active means CPE inhibition above about 20%, passing the limit was not always enough; inconclusive means no clear call, values can overlap the other calls; tested in BHK-21 cells;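 further: 0% = median of neutral control wells and 100% = median of positive control wells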
Active calls of the source: *; ? = inconclusive; / = not tested or not shown; ! = a repeat was not active. Sampled rows, rich in hits. Any-hit rate of the full collection: about 3.2%.

SMILES | PfHsp90 set2 | S100A4 MyoIIA | Cneo AK release | AF4-AF9 inh | rRNA inh HTS | DENV2 CPE rescue
CO[C@@H]1CN(C)C(=O)c2cc(NC(=O)c3ccc4c(c3)OCO4)ccc2OC[C@@H](C)N(CCC(F)(F)F)C[C@@H]1C | / | -9.0 | -0.1 | 0.2 | -7.9 | 35.6*
Cc1noc(C)c1NC(=O)Nc1ccc2c(c1)C(=O)N([C@H](C)CO)C[C@@H](C)[C@H](CN(C)Cc1ccc(C(=O)O)cc1)O2 | / | -3.1 | -1.7 | -1.6 | 5.4 | 9.9
Cc1ccc(S(=O)(=O)Nc2ccc3c(c2)CC(=O)N([C@@H](C)CO)C[C@@H](C)[C@H](CN(C)CC2CCCCC2)O3)cc1 | / | 0.6 | 14.7 | 8.4 | / | -15.2
C/C=C/c1cnc2c(c1)C(=O)N([C@H](C)CO)C[C@H](C)[C@@H](CN(C)C(=O)NC1CCCCC1)O2 | / | 3.5 | 6.4 | -1.5 | 3.7 | -4.6
CO[C@H]1CN(C)C(=O)c2ccc(NC(=O)C3CC3)cc2OC[C@@H](C)N(CC2CCOCC2)C[C@H]1C | / | 12.6 | 33.5 | -0.1 | 2.9 | 15.6
COc1ccc(CN2[C@H](CO)[C@@H]3c4ccccc4N(C(=O)Nc4ccccc4)C[C@@H]32)cc1 | / | -0.5 | -0.5 | 0.3 | -1.6 | -4.6
COc1ccc2c3c([nH]c2c1)[C@H](CO)N(C(=O)c1cnccn1)CC31CN(S(=O)(=O)c2ccccc2)C1 | / | 8.8 | / | 8.6 | -4.2 | 4.0
O=C(O)c1ccccc1NS(=O)(=O)c1ccc(N/N=C/c2ccc(O)c(O)c2)c([N+](=O)[O-])c1 | 11.3 | 2.6 | 3.6 | 5.4 | -25.2* | -7.3
COC(=O)C1Cc2c([nH]c3ccccc23)C2(CCN(Cc3ccccc3)CC2)N1 (configuration not stated) | 15.0 | -1.6 | -0.9 | 29.9* | -4.3 | -5.5
COc1ccc2c3c([nH]c2c1)[C@H](CO)N(C(=O)Nc1ccc(F)cc1)CC31CCN(S(=O)(=O)c2cn(C)cn2)CC1 | / | -3.0 | / | 6.2 | 3.2 | -7.0
Cc1ccc(S(=O)(=O)N2C[C@@H]3O[C@@H](CNS(=O)(=O)c4ccccc4C)CC[C@@H]32)cc1 | / | 3.2 | / | -1.7 | / | 0.7
CO[C@@H]1CN(C)C(=O)c2cc(NC(=O)c3ccc(Oc4ccccc4)cc3)ccc2OC[C@H](C)NC[C@@H]1C | / | -0.1 | 4.2 | 9.8 | -4.6 | 22.5*
Nc1[nH]c(C(=O)c2ccccc2)c(-c2ccc(Cl)cc2)c1C(=O)c1c[nH]c2ccccc12 | / | -6.7 | / | / | / | 27.7*
COc1ccc(S(=O)(=O)N(C)C[C@H]2OCCCC[C@@H](C)Oc3ccc(NS(C)(=O)=O)cc3C(=O)N([C@@H](C)CO)C[C@@H]2C)cc1 | / | -9.8 | 3.5 | 2.3 | -1.6 | 22.4*
N#C[C@H]1[C@H](c2ccccc2C2=CCCCC2)[C@@H](CO)N1S(=O)(=O)c1cccc(F)c1 | / | 13.2 | / | 0.9 | -29.8 | 31.2*
Cc1noc(C)c1S(=O)(=O)N(C)C[C@@H]1Oc2ccc(NC(=O)C3CC3)cc2CC(=O)N([C@@H](C)CO)C[C@H]1C | / | 142.3* | 1.4 | -1.2 | 3.0 | -2.3
C[C@@H]1CN([C@H](C)CO)C(=O)c2cc(NS(=O)(=O)c3ccccc3)ccc2O[C@@H](C)CCCCO[C@@H]1CN(C)S(=O)(=O)c1cn(C)cn1 | / | 13.1 | -0.9 | 5.6 | -0.7 | -15.3
O=C(CN1C(=O)NC2(CCc3ccccc32)C1=O)Nc1cccc(Cl)c1 (configuration not stated) | -3.0 | -4.2 | -0.5 | -4.8 | -30.4* | -2.0
Cc1noc(C)c1NC(=O)N(C)C[C@H]1Oc2c(NC(=O)Nc3ccc4c(c3)OCO4)cccc2C(=O)N([C@H](C)CO)C[C@H]1C | / | 9.3 | -7.5 | -0.4 | 3.3 | 23.8*
CCC(=O)OCC(=O)Nc1ncc(C(F)(F)F)cc1Cl | -0.7 | 4.7 | -0.2 | 2.3 | -0.1 | 1.7
COc1cc2c(cc1OC)[C@@]1(c3ccccc3)CCCC[C@H]1[C@@H]2NC(=O)C(F)(F)F | / | 1.9 | / | / | 11.4 | 20.3*
O=C(c1ccncc1)N1CC(=O)N2[C@H](C1)[C@@H](c1ccc(/C=C/c3ccccc3)cc1)[C@@H]2CO | / | -17.5 | / | 7.7 | 0.5 | -5.2
CC1=CC2=NC(=O)/C(=C/c3cccn3Cc3ccccc3)C(=N)N2O1 | -29.0 | -6.4 | -9.8 | 15.4 | -34.9* | 2.7
COc1ccc(CNC(=O)CN(C)CC(=O)Nc2ccccc2Br)cc1 | -10.5 | -6.1 | -0.8 | -3.5 | -4.6 | 7.8
Cc1ccc(-c2ccccc2[C@@H]2[C@@H](C#N)N(C(=O)Cc3cccnc3)[C@H]2CO)cc1 | / | -6.0 | / | -1.4 | -9.2 | -9.1
SMILES | PfHsp90 set2 | S100A4 MyoIIA | Cneo AK release | AF4-AF9 inh | rRNA inh HTS | DENV2 CPE rescue
C[C@@H]1CN([C@@H](C)CO)C(=O)c2cc(NS(=O)(=O)c3cn(C)cn3)ccc2O[C@@H](C)CCCCO[C@@H]1CN(C)CC1CCCCC1 | / | -24.3 | 0.0 | -4.7 | 1.5 | -2.9
Cc1noc(C)c1S(=O)(=O)N(C)C[C@H]1OCCCC[C@H](C)Oc2ccc(NC(=O)Nc3ccc(F)cc3)cc2C(=O)N([C@@H](C)CO)C[C@@H]1C | / | -3.6 | 5.4 | -3.0 | -1.4 | 72.8*
CO[C@@H]1CN(C)C(=O)c2cc(NC(=O)c3ccc4c(c3)OCO4)ccc2OC[C@@H](C)N(CCC(F)(F)F)C[C@H]1C | / | 1.8 | -1.8 | -4.9 | -4.8 | 22.8*
Nc1ccc(/C=C/C(=O)c2cccs2)cc1 | 3.8 | -13.5 | / | -5.0 | -13.2 | ?
CN(C)CCCNC(=O)C[C@@H]1CC[C@@H]2[C@@H](COc3ccc(NC(=O)c4cccc(F)c4)cc3C(=O)N2C)O1 | / | 0.6 | -0.3 | -0.7 | 0.8 | 4.3
C[C@H]1CN([C@@H](C)CO)C(=O)c2cccc(NC(=O)Nc3ccc4c(c3)OCO4)c2O[C@H]1CN(C)S(=O)(=O)c1ccc(Cl)cc1 | / | -10.5 | -8.1 | 6.2 | -2.1 | 1.2
Cc1nc2ccccc2c(=O)n1NC(=O)COc1ccccc1 | 1.4 | 1.7 | 0.8 | 2.2 | 10.5 | 5.9
Cc1ccc(C(=O)OCc2nnc(-c3ccc(Br)cc3)o2)cc1 | 6.3 | -3.8 | -0.1 | -2.4 | -15.6* | -1.2
O=C1C(N2CCOCC2)=Cc2cccc3cccc1c23 | / | 90.1* | -5.1 | 2.2 | 56.4 | 6.4
C[C@H](CO)N1C[C@H](C)[C@H](CN(C)C(=O)Nc2ccc3c(c2)OCO3)OCCCC[C@H](C)Oc2ccc(NC(=O)CCCCCC(=O)Nc3ccccc3N)cc2C1=O | / | -2.6 | -1.9 | -1.1 | -1.2 | 9.2
CC(=O)c1sc(NC(=O)c2cc(=O)c3ccccc3o2)nc1C | 2.7 | -8.7 | -4.5 | -1.4 | -13.2 | 4.8
C[C@@H]1CN([C@@H](C)CO)C(=O)c2cccc(N(C)C)c2O[C@@H]1CN(C)C(=O)Nc1cccc2ccccc12 | / | 81.4* | 0.0 | 2.0 | 1.6 | 14.5
Cc1ccc(S(=O)(=O)N[C@H]2C=C[C@@H](CC(=O)NC3CCCCC3)O[C@@H]2CO)cc1 | / | 94.9* | -2.2 | -0.7 | -6.0 | -4.9
